APJ antag: antagonists of human apelin receptor APJ, primary screen, CHO-K1 cells, beta-arrestin complementation, luminescence; AID 2521, 2010; inhibition, % at 20 µM; P35414; 330,000 compounds, 0.32% hits;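 active = inhibition above about 40% at 20 µM, limit read from the data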;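 note: cells challenged with 10 nM apelin-13 agonist together with compound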
CXCR6 block: CXCR6 receptor inhibitors, primary screen, cell-based, beta-arrestin, luminescence, CHO-K1 PathHunter, 1536-well; inhibition, % at 20 µM; 360,000 compounds, 0.36% hits; AID 602244, 2012; in the data active = inhibition above about 34%, passing the limit was not always enough;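 note: antagonist mode with CXCL16 agonist at 10 nM final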
EBI2 antag: EBI2 receptor antagonists, beta-arrestin recruitment, primary screen, cell-based, luminescence, 7a,25-OHC stimulation, uHTS; 7a,25-OHC stimulated; 360,000 compounds, 0.81% hits; inhibition, % at 5 µM; G-protein coupled receptor 183 (Homo sapiens), P32249; in the data active = inhibition above about 38%;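 note: enzyme fragment complementation signal reports receptor beta-arrestin coupling in cells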
CCR6 antagonist: CCR6 receptor antagonists, primary screen, cell-based, CHO-K1, luminescence, beta-arrestin, uHTS; CHO-K1 CCR6 PathHunter beta-arrestin, CCL20-stimulated; inhibition, % at 20 µM; 340,000 compounds, 0.49% hits;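 active = compounds whose inhibition of the agonist-driven luminescence signal at 20 µM reaches about 50%, limit read from the data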;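 note: cells stimulated with CCL20 at 14 nM final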
Target sequence (P51684 whole entry, looked up): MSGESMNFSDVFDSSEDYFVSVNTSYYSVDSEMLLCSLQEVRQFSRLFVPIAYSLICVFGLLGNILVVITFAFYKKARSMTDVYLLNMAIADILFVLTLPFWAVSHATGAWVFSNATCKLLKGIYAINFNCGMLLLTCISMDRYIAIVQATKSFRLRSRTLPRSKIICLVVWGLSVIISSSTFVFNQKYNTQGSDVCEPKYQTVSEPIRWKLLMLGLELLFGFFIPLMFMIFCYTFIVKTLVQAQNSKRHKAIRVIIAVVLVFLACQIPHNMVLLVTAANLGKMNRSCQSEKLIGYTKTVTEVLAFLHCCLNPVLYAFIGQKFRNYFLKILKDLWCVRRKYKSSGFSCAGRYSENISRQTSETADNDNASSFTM
APJ agonist: agonists of human apelin receptor APJ, primary screen, CHO-K1 cells, PathHunter beta-arrestin, luminescence. P35414. 0% DMSO wells, 100% apelin. activation, % at 20 µM. 330,000 compounds, 0.11% hits. AID 2520, 2010;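 active = activation more than six SD over the plate average, tested at 20 µM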
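Material: engineered CHO-K1 APJ arrestin reporter cells; amount: 1000 CHO-K1 reporter cells seeded per well; incubation: compound stimulation 90 min at 25 °C, detection 60 min; signal: luminescent beta-gal fragment complementation, chemiluminescent substrate; read-out basis: APJ agonist activity; controls: DMSO-only wells as negative, 10 nM Apelin-13 as positive control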
EBI2 conf: EBI2 antagonist hit retest, beta-arrestin, confirmation, cell-based, single concentration, luminescence, 7a,25-OHC stimulation. shares compounds with EBI2 antag. 7a,25-OHC antagonism. inhibition, % at 5 µM. 2,400 compounds, 29% hits;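 active = inhibition of at least 50%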
EBI2 ag: EBI2 agonist activity of antagonist hits, confirmation, counter-screen for EBI2 antagonist project, cell-based, single concentration, agonist mode, luminescence. AID 652000, 2013. EBI2-expressing cells, 60 min; 0% vehicle, 100% 7α,25-dihydroxycholesterol control. shares compounds with EBI2 antag. 2,400 tested, under 10 active. activation, % at 5 µM;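 active = activation of at least 50%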
bGal cs: E. coli beta-galactosidase enzyme inhibition, confirmation, counter-screen for EBI2 antagonist project, biochemical, luminescence, single concentration. shares compounds with EBI2 antag. purified beta-galactosidase, luminescent Galacton Star, 15 min. inhibition, % at 5 µM. 2,400 compounds, 1% hits;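 active = replicate-average signal at least 3 plate SD below neutral wells, shown as high inhibition, flagging enzyme-inhibiting false positives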;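 note: higher means stronger loss of beta-gal luminescence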
Large screens that a line does not name were inactive (follow-up assays come after a bar, where shown). Most compounds without a hit are left out; they make up all but 1.5% or so of the library.

CCOC(=O)N1CCN(C(=O)COc2cc(C)c(Cl)c(C)c2)CC1	EBI2 antag 82.7 | EBI2 conf 62.9 | EBI2 ag inactive | bGal cs inactive
CCOc1ccc(NC(=O)CN(C)C(=O)c2ccc(OCc3ccccc3)c(OC)c2)cc1OCC	none
COc1ccc(C(=O)N2CCN(S(=O)(=O)c3ccc(Br)cc3)CC2)cc1	EBI2 antag 52.2 | EBI2 conf inactive | EBI2 ag inactive | bGal cs inactive
Cc1cc(Cl)ccc1OCCCC(=O)NCCc1nnc2ccccn12	none
O=S(=O)(c1ccc(Br)cc1Cl)N1CCN(CCO)CC1	none
O=[N+]([O-])c1cc([N+](=O)[O-])c2nonc2c1Nc1ccccc1O	none
COc1cc2ccccc2cc1C(=O)N1CCN(C(C)=O)CC1	EBI2 antag 66.3 | EBI2 conf 51.6 | EBI2 ag inactive | bGal cs inactive
O=C(COC(=O)Cn1nnc(-c2ccccc2)n1)Nc1ccccc1Br	none
Cc1cc(Cl)ccc1Oc1ncc(-c2ccc(Cl)cc2)cn1	EBI2 antag 59.5 | EBI2 conf inactive | EBI2 ag inactive | bGal cs inactive
CSc1ccc(/C=C/C(=O)c2ccc(NC(=O)Cc3ccccc3)cc2)cc1	EBI2 antag 92.0 | EBI2 conf 80.2 | EBI2 ag inactive | bGal cs inactive
Cc1ccc(OCC(=O)N2CCN(C(=O)Cc3ccccc3)CC2)cc1	EBI2 antag 57.7 | EBI2 conf inactive | EBI2 ag inactive | bGal cs inactive
Cc1cc(C)nc(N2CCCC(C(=O)NNC(=O)c3ccncc3)C2)n1 (stereo not drawn)	none
O=[N+]([O-])c1cccc(CN2CCN(S(=O)(=O)Cc3ccccc3)CC2)c1	none
Cn1c(=O)c(=O)n(C)c2cc([N+](=O)[O-])c([N+](=O)[O-])cc21	none
C[C@@H](NC(=O)c1nc[nH]c1C(=O)N[C@H](C)c1ccccc1)c1ccccc1	none
O=C(COc1ccc(-c2ccccc2)cc1)N1CCN(C(=O)c2cccs2)CC1	none
O=[N+]([O-])c1ccc(Oc2c(F)c(F)nc(N3CCCC3)c2F)cc1	none
COc1ccccc1NC(=O)C1CCCN(C(=O)Nc2ccc(F)cc2)C1 (stereo not drawn)	none
CCOc1c(OC(C)=O)ccc(/C=C2\N=C(SCC)SC2=O)c1[N+](=O)[O-]	none
Cn1c(=NC(=O)C2CCN(S(=O)(=O)c3cccs3)CC2)sc2ccccc21	EBI2 antag 56.7 | EBI2 conf inactive | EBI2 ag inactive | bGal cs inactive
O=C(NCc1cccnc1)/C(=C/c1ccc(-c2cccc(C(F)(F)F)c2)o1)NC(=O)c1ccccc1	none
COc1ccc(N2CCN(C(=O)c3cc4cc(Cl)ccc4[nH]3)CC2)cc1	EBI2 antag 75.4 | EBI2 conf 58.7 | EBI2 ag inactive | bGal cs inactive
O=C(c1ccc(F)cc1)N1CCOC(c2nc(-c3ccc(F)cc3)no2)C1 (stereo not drawn)	none
Clc1ccc(-c2cnc(Oc3ccccc3)nc2)cc1	EBI2 antag 72.9 | EBI2 conf inactive | EBI2 ag inactive | bGal cs inactive
COc1cc(C=C2C(=O)c3ccccc3C2=O)cc(OC)c1	none
CN(C)S(=O)(=O)c1ccc(C(=O)NCCSc2ccc(Br)cc2)cc1	EBI2 antag 65.2 | EBI2 conf inactive | EBI2 ag inactive | bGal cs inactive
CC1=NOC(=O)/C1=C\c1ccc(-c2ccc(Cl)c(C(=O)O)c2)o1	none
Cc1ccc2oc(C(=O)N3CCC(N4CCSCC4)CC3)c(C)c2c1	EBI2 antag 71.3 | EBI2 conf inactive | EBI2 ag inactive | bGal cs inactive
CCc1nc2ccc(C(=O)Nc3cc(-c4ccccc4)ccc3OC)cn2c1N(C)C(=O)c1cccc(OC)c1	EBI2 antag 42.9 (no result: APJ antag, CCR6 antagonist, APJ agonist) | EBI2 conf inactive | EBI2 ag inactive | bGal cs inactive
CC(c1ccccc1)N(CCC(c1ccccc1)C1CCOC(C)(C)C1)C(=O)c1ccco1 (stereo not drawn)	EBI2 antag 44.3 | EBI2 conf inactive | EBI2 ag inactive | bGal cs inactive
CCc1nc2ccc(C(=O)Nc3cc(-c4ccccc4)ccc3OC)cn2c1N(C)Cc1ccc(OC)cc1	EBI2 antag 44.5 (no result: APJ antag, CCR6 antagonist, APJ agonist) | EBI2 conf inactive | EBI2 ag inactive | bGal cs inactive
Cc1c(C(=O)N2CCC(N3CCSCC3)CC2)oc2c(F)cccc12	EBI2 antag 46.5 | EBI2 conf inactive | EBI2 ag inactive | bGal cs inactive
CCOC(=O)c1[nH]c2ccc(OCC)cc2c1CCCN1C(=O)c2ccccc2C1=O	EBI2 antag 45.9 | EBI2 conf inactive | EBI2 ag inactive | bGal cs inactive
COc1ccc2cc3cc(C(=O)NCc4cccs4)oc3nc2c1	none
Cc1cc2cc(C=O)c(Cl)nc2cc1C	none
O=Cc1ccccc1OCCN1CCCC1=O	none
CN(C(=O)C1CCN(S(=O)(=O)c2cccs2)CC1)c1ccccc1	none
Nc1nc(Cl)cc(N2CCC(c3cc(-c4ccc(Cl)cc4Cl)n[nH]3)CC2)n1	EBI2 antag 45.5 | EBI2 conf inactive | EBI2 ag inactive | bGal cs inactive
CC(C)=CCN1CCN(CCC2=C(C)CCCC2(C)C)CC1CCO (stereo not drawn)	none
COc1ccc(N2CCN(C(=O)CSc3nnc4n3C(C)(C)Cc3ccccc3-4)CC2)cc1	none
O=C(/C=C/c1ccc(F)cc1)N1CCN(Cc2ccccc2)CC1	EBI2 antag 92.7 | EBI2 conf 79.5 | EBI2 ag inactive | bGal cs inactive
CC(C)Cc1ccc(-c2cc3nc(NCCc4ccc(S(N)(=O)=O)cc4)ccn3n2)cc1	EBI2 antag 65.6 (no result: APJ antag, CCR6 antagonist, APJ agonist) | EBI2 conf inactive | EBI2 ag inactive | bGal cs inactive
COC(=O)CC(NC(=O)CN1CCN(c2ccc(F)cc2)CC1)c1cccc(F)c1 (stereo not drawn)	none
COc1ccc(C=Cc2ccc3ccccc3n2)c(OC)c1	none (no result: APJ antag, CCR6 antagonist, APJ agonist)
NS(=O)(=O)c1ccc(NNC(=O)c2ccccc2)cc1	none

High-throughput results (PubChem BioAssay)
